Measurements reported in ChEMBL document CHEMBL1144441, “Identification of a novel cardenolide (2''-oxovoruscharin) from Calotropis procera and the hemisynthesis of novel derivatives displaying potent in vitro antitumor activities and high in vivo tolerance: structure-activity relationship analyses” (J Med Chem, 2005).

Tests used:
U373 MG = assay: Concentration required for 50% growth inhibition of human U373 cancer cell lines after 3 days of culture; type: functional, cell-based, U-373MG ATCC; settings: 72 h
Procedure, shortened: (§1)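 MTT overall-growth assay on the five lines. Cells were plated for 24 h at 10 000–40 000 cells/mL, depending on cell type. Nine concentrations from 10^-9 to 10^-5 M in semilog steps were applied for 72 h. Formazan was read at 570 nm against a 630 nm reference, in sextuplicate. IC50 = concentration reducing overall growth by 50% versus untreated control.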

LoVo = assay: Concentration required for 50% growth inhibition of human LoVo cancer cell lines after 3 days of culture; type: functional, cell-based; settings: 72 h; procedure, shortened: as §1
Mus musculus = assay: Maximum tolerated dose after intraperitoneal administration in mouse (period of 28 days); type: functional
Procedure, shortened: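 Healthy, non-tumour-bearing B6D2F1 mice given one acute intraperitoneal dose, three mice per dose group, doses 5, 10, 20, 40, 80, 120 and 160 mg/kg. Survival and body weight followed for 28 days after injection. MTD is the highest single dose causing no deaths over the period.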

A549 = assay: Concentration required for 50% growth inhibition of human A549 cancer cell lines after 3 days of culture; type: functional, cell-based; settings: A549, 72 h; procedure, shortened: as §1
[1] = molecular target: Sodium/potassium-transporting ATPase subunit alpha-1 (Sus scrofa, UniProt P05024); assay: In vitro inhibitory activity against porcine Na+/K+-ATPase
Procedure, shortened: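 Porcine cerebral cortex Na+/K+-ATPase (3 × 10-3 units), preincubated 30 min at 37 °C in 30 mM Tris-HCl pH 7.4, 5 mM MgCl2 with inhibitor (1 to 50 000 nM). ADP formation coupled via pyruvate kinase/lactate dehydrogenase, excess phosphoenolpyruvate, to NADH oxidation.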

HCT-15 = assay: Concentration required for 50% growth inhibition of human HCT-15 cancer cell lines after 3 days of culture; type: functional, cell-based; settings: HCT-15, 72 h; procedure, shortened: as §1
[2] = Concentration required for 50% growth inhibition of human Hs 683 cancer cell lines after 3 days of culture; type: functional, cell-based; settings: 72 h; procedure, shortened: as §1

Row | Structure (SMILES) | IC50 (U373 MG) | IC50 (LoVo) | MTD (Mus musculus) | IC50 (A549) | IC50 [1] | IC50 (HCT-15) | IC50 [2]
1 | C[C@@H]1C[C@@]2(N=C(N)CS2)C2(O[Si](C)(C)C)O[C@@H]3C[C@@]4(CO)[C@@H](CC[C@@H]5[C@@H]4CC[C@]4(C)[C@@H](C6=CC(=O)OC6)CC[C@]54CO[Si](C)(C)C)C[C@H]3O[C@@H]2O1 (stereo partly specified) | 0.925 µM | 0.34 µM | >160 mg/kg | 0.126 µM | 1.89 µM | 0.454 µM | 0.346 µM
2 | CC(=O)OC[C@]12C[C@H]3OC4(O[Si](C)(C)C)[C@@H](O[C@H](C)C[C@@]45N=C(N)CS5)O[C@@H]3C[C@@H]1CC[C@@H]1[C@@H]2CC[C@]2(C)[C@@H](C3=CC(=O)OC3)CC[C@]12CO[Si](C)(C)C (stereo partly specified) | > 10 µM | 9.57 µM | >160 mg/kg | > 10 µM | > 50 µM | > 10 µM | 7.92 µM
3 | C[C@@H]1C[C@@]2(N=C(N)CS2)C2(O[Si](C)(C)C)O[C@@H]3C[C@@]4(C=O)[C@@H](CC[C@@H]5[C@@H]4CC[C@]4(C)[C@@H](C6=CC(=O)OC6)CC[C@]54CO[Si](C)(C)C)C[C@H]3O[C@@H]2O1 (stereo partly specified) | > 10 µM | > 10 µM | >160 mg/kg | 7.54 µM | 50 µM | > 10 µM | 8.6 µM
